From PubChem BioAssay
beta cell repl: inducers of MIN6 beta-cell proliferation, primary screen, ATP luminescence, uHTS; MIN6 cells proliferation, ATPlite luminescence, 48 h; cells starved in 0.2% serum; 100% = growth in 10% serum; proliferation, % at 10 µM; 0.29% of 330,000 active; AID 2380, 2010;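 active means compounds whose signal lies at least 3.5 SD above the mean of all wells on their plate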
T cruzi inh: inhibitors of intracellular T. cruzi growth, primary screen, luminescence, NIH3T3 host cells; T. cruzi beta-gal in NIH3T3, 90 h; inhibition, % (no concentration beside the values); 1.4% of 300,000 active; AID 1885, 2009;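 active means mean inhibition across valid replicates above about 55%, limit read from the data; inconclusive means mean below that limit but half or more replicates reach it; inactive means mean below it, under half of replicates reach it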;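 further: signal also drops with host cell toxicity which is not excluded here; higher percent means less beta-gal luminescence so fewer parasites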
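Material: NIH/3T3 host cells with β-galactosidase reporter T. cruzi; Input: 5,000 host fibroblasts per well; Medium: DMEM, 2% fetal bovine serum; Compound: 50 nL DMSO compound solution per well; Schedule: 3 h host attachment, then at least 90 h co-culture; Detection: luminescent β-galactosidase signal after 60 min lysis.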
H9c2 TAG inh: inhibitors of triacylglycerol accumulation, primary screen, cell-based, uHTS, fluorescence, H9c2; inhibition, % at 12.5 µM; AID 651582, 2012; 0.66% of 230,000 active; H9c2 cells, Nile Red lipid (TAG) fluorescence; cells loaded with 200 µM oleic acid;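 active means pattern-corrected inhibition of lipid staining of at least 50% with the nuclear-stain viability signal not falling by more than 50%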
NR1D1 modulator: modulators of Rev-erb alpha DNA binding, primary screen, biochemical, FITC-DNA, fluorescence polarization, uHTS; AID 1259318, 2017; Rev-erbα–FITC-DNA binding, 90 min; Nuclear receptor subfamily 1 group D member 1 (Homo sapiens), P20393; activity, % at 10 µM; 0.79% of 370,000 active;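 active means activity above about 14%, limit read from the data; passing the limit was not always enough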
Target sequence (P20393 whole entry, looked up): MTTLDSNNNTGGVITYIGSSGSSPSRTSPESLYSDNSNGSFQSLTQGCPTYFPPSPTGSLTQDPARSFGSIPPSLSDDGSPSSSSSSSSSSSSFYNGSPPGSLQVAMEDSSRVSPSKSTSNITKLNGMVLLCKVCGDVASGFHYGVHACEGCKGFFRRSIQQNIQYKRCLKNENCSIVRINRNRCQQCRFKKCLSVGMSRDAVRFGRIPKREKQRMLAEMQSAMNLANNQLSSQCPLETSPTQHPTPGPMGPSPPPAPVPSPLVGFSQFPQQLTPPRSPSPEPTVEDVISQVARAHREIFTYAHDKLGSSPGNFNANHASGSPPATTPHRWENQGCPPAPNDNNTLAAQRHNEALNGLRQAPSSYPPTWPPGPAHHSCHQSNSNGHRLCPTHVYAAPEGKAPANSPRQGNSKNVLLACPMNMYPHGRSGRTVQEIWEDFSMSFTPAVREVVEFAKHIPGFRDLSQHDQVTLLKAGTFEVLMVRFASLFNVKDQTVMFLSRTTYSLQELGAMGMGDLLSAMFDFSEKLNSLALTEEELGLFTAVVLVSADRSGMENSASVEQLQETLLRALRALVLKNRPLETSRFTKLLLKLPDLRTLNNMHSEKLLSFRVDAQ
PG9 Ab binder: binders of HIV-1 gp120 antibody PG9, primary screen, biochemical, TR-FRET. 0.43% of 360,000 active. AID 624416, 2012. HIV-1 gp120 / PG9 antibody interaction. inhibition, % at 6.7 µM. TR-FRET gp120-PG9 antibody binding; in the data active means inhibition above about 8.5%
hiPSC survival: enhancers of single-cell hiPSC survival, primary screen, ATPlite luminescence | 100% = ROCK inhibitor wells, 0% = DMSO | 0.044% of 360,000 active | survival enhancement, % at 20 µM; in the data active means survival enhancement above about 18%;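 further: cells exposed to compounds for 16 hours before the ATP read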
Hits are given with their value; . = inactive; ? = inconclusive; / = not tested or not shown; ! = not confirmed by another sample. Compounds with a hit are over-represented: about 2.9% of the library has one in this group of screens.

SMILES | beta cell repl | T cruzi inh | H9c2 TAG inh | NR1D1 modulator | PG9 Ab binder | hiPSC survival
Cc1cc(C)nc(SCC(=O)Nc2nc(-c3ccccc3)c(-c3ccccc3)o2)n1 | . | . | / | . | . | .
Cc1cc(/C=N/NS(=O)(=O)c2ccc(F)c(Cl)c2)no1 | . | . | . | . | . | .
Cc1cc(C)nc(N/N=C2/CCCC/C2=C\c2ccccc2)n1 | . | 70 | . | . | . | .
Cc1ccccc1Nc1nc(-c2cccnc2)nc2ccccc12 | . | 59 | . | . | . | .
CC(C)(C)c1ccc(CN2N=Nc3ccccc3S2(=O)=O)cc1 | . | . | 51 | . | . | .
Cc1ccc(OCCCCNC2CCCCC2)c(C)c1 | . | 55 | / | . | . | .
Nc1c2c(nc3ccccc13)N(c1ccccc1)CC2 | . | . | . | . | . | .
CCN=C(NCC)SC1CC(=O)N(c2cccc(OCC)c2)C1=O (centres undefined) | . | . | . | . | . | .
OCCNC1=NCCN1 | . | . | . | . | . | .
Cn1nc(C(=O)NCC(c2cccs2)N2CCOCC2)c2ccccc2c1=O (centres undefined) | . | / | . | . | . | .
COc1ccc2cc(C#N)c(N3CCOCC3)nc2c1 | . | . | . | . | . | .
Cc1ccc(CN2CC(N3CCN(CCO)CC3)CS2(=O)=O)cc1 (centres undefined) | / | / | / | . | . | .
COc1ccc(C(=O)Nc2ccc(Oc3ncnc4sc(-c5ccccc5)cc34)cc2)cc1OC | . | . | . | . | . | .
CC(=O)n1cc(N(C(=O)CCl)c2ccc(C)cc2)c2ccccc21 | . | . | 65 | . | . | .
COc1ccc(/C=C/C(=O)c2cc(F)ccc2OC(=O)c2ccccc2)cc1OC | . | . | 80 | . | . | .
Cc1ccnc(NC(=O)CCC(=O)N(CC(=O)NCc2ccc(F)cc2)c2ccc(F)cc2)c1 | . | . | / | . | . | .
O=C(NCCNC1CCCCC1)c1ccco1 | . | . | / | . | . | .
Cc1ccc(-n2nnnc2-c2cnc3ccc(Cl)cc3c2-c2ccccc2)cc1 | . | . | . | . | . | .
Cc1ccc(C(=O)NC2CCCC2)s1 | . | . | / | . | . | .
O=C(Cn1cccc1)Nc1ccc(F)cc1F | . | . | / | . | . | .
O=C(NCCc1cnc[nH]1)c1ccc(-c2ccccc2)cc1 | . | 60.4 | / | . | . | .
CCOc1ccccc1NC(=O)CCC(=O)O | . | . | / | . | . | .
CCn1c(C(=O)NCc2cccnc2)cc2sc(Cl)cc21 | . | 61.7 | / | . | . | .
O=C(CSc1ncnc2c1nnn2Cc1ccc(F)cc1)NC1CCCCC1 | . | 79 | . | . | . | .
Cc1cc(N/N=C/c2ccc(O)c(C)c2O)nc(-c2ccccc2O)n1 | / | 59 | / | . | . | .
SMILES | beta cell repl | T cruzi inh | H9c2 TAG inh | NR1D1 modulator | PG9 Ab binder | hiPSC survival
COc1ccc(C(=O)NNC(=O)CSc2nc3c(c(=O)n(C)c(=O)n3C)n2C)cc1 | . | . | . | . | . | .
Cc1ccc(OCCn2c(=O)cnc3ccccc32)cc1 | . | . | . | . | . | .
Nc1cc(=O)[nH]c(SCc2nnc(-c3ccccc3)o2)n1 | . | . | . | . | . | .
Cc1oc(C(C)(C)C)cc1C(=O)Nc1cccc(/C=C\C(=O)O)c1 | . | . | / | . | . | .
NC(N)=N/N=C/c1ccc(OCc2ccccc2)c(OCc2ccccc2)c1 | . | . | / | . | . | .
COc1cccc(N(CC(=O)NCC2CCCO2)C(=O)CNS(=O)(=O)c2ccccc2)c1 (centres undefined) | 8.4 | . | . | . | . | .
N#Cc1ccccc1NC(=O)COC(=O)/C=C/c1cn(-c2ccccc2)nc1-c1ccc(Cl)cc1 | / | / | . | . | . | .
O=S(=O)(CC1NCCc2ccccc21)NCc1ccccc1 (centres undefined) | / | / | / | . | / | /
COc1cc(/C=C2/C(=N)N3C=CSC3=NC2=O)ccc1OCCCOc1ccccc1C | . | . | / | . | . | .
CCCOc1ccc(N2C(=O)CC(SC(=N)N3N=C(c4ccccc4)CC3c3ccccc3)C2=O)cc1 (centres undefined) | . | 68 | . | . | . | .
CCC(C(=O)Nc1ccc2[nH]ncc2c1)c1ccccc1 (centres undefined) | . | . | / | . | . | 62
CN(C)C(=O)CSc1nc2ccccc2c(=O)[nH]1 | . | . | . | . | . | .
COc1ccccc1N(/N=C1\Sc2ccccc2C1=O)C(C)=O | . | . | 69 | . | . | .
CC(C)C(=O)NC(Nc1cc(C(F)(F)F)ccc1Cl)C(Cl)(Cl)Cl (centres undefined) | . | . | / | . | . | .
CCOC(=O)c1ccccc1NC(=O)C1CCN(c2ncnc3sc(C)c(C)c23)CC1 | . | . | . | / | / | .
CCC(C)(C)n1nnnc1C(c1cccc(C#N)c1)N1CCN(c2cc(C)ccc2C)CC1 (centres undefined) | . | 61 | / | . | . | .
O=C(c1cccc(Br)c1)N1CCN(c2ccccn2)CC1 | . | / | . | . | . | .
C=CCOc1c(Cl)cc(CNCCCN2CCOCC2)cc1OC | . | 56 | / | . | . | .
CCOc1ccccc1CN1CCN(Cc2nc3ccccc3s2)CC1CCO (centres undefined) | . | 58 | / | . | . | .
CCN(Cc1ccncc1)C(=O)c1cc(COc2c(C)cccc2C)on1 | . | 57 | . | . | . | .
O=C(N/N=C/c1cc([N+](=O)[O-])ccc1O)c1cccc2ccccc12 | . | 55 | . | . | . | .
CCOc1ccc2nc(-c3ccccc3)[nH]c2c1 | . | . | 50 | . | . | .
